Measured values as given in ChEMBL document CHEMBL2062371, “Synthesis of benzamide derivatives and their evaluation as antiprion agents” (Bioorg Med Chem, 2012).
Calls of active or inactive are those of the source.

How the values were obtained:
SMB [1] = assay: Antiprion activity in mouse SMB cells assessed as reduction in PrPSc level at 2 uM after 3 days by dot blot assay relative to control; type: cell-based; parameters: scale not given: the % may be the effect or the level left
How it was run: (§1)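 Compound was added at a final 20.0 or 2.0 µM, then incubated 3 days (ScN2a at 37 °C, SMB at 35 °C). Lysates were dot-blotted to PVDF, treated with proteinase K (25 µg/ml, 90 min, 37 °C) and denatured with guanidinium thiocyanate. PrPres was probed with rabbit 1023 antiserum and detected by ECL. Signal is relative to untreated control (100%), from three independent experiments.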

SMB [2] = assay: Antiprion activity in mouse SMB cells assessed as reduction in PrPSc level at 20 uM after 3 days by dot blot assay relative to control; type: cell-based; parameters: scale not given: the % may be the effect or the level left; how it was run: as §1
[3] = Antiprion activity in mouse ScN2a cells assessed as reduction in PrPSc level after 3 days by dot blot assay relative to control; type: cell-based; conditions: 72 h
[4] = Antiprion activity in mouse SMB cells assessed as reduction in PrPSc level after 3 days by dot blot assay relative to control; type: cell-based; conditions: 72 h
ScN2a [5] = assay: Antiprion activity in mouse ScN2a cells assessed as reduction in PrPSc level at 2 uM after 3 days by dot blot assay relative to control; type: cell-based; parameters: scale not given: the % may be the effect or the level left; how it was run: as §1
[6] = Inhibition of mouse recombinant alexa fluor 488-labeled PrPC expressed in Escherichia coli BL21(DE3) RIL assessed as inhibition of association with PrPSc measured for 10 secs by SIFT-based confocal microscopy
How it was run: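 SIFT assay: Alexa-488-labelled mouse rPrP and Alexa-647-labelled L42 antibody (each about 2–6 nM) were mixed with diluted human PrPSc and compound in 20 mM potassium phosphate pH 6 with 0.1% Nonidet P40. Dilution series 0.1–100 µM. Read by dual-colour confocal FIDA as 2D intensity histograms, with cut-offs set from controls. EC50 is half-maximal inhibition of rPrP binding to PrPSc.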

ScN2a [7] = assay: Antiprion activity in mouse ScN2a cells assessed as reduction in PrPSc level at 20 uM after 3 days by dot blot assay relative to control; type: cell-based; parameters: scale not given: the % may be the effect or the level left; how it was run: as §1
ScN2a [8] = assay: Antiprion activity in mouse ScN2a cells assessed as inhibition of PrPSc formation at 17 uM after 3 days by dot blot assay relative to control; type: cell-based

CCCCNC(=O)c1cc(NC(=O)CN2CCCCC2)ccc1Oc1ccc(Cl)cc1
Activity (SMB [1]): 68%
Activity (SMB [2]): 49%
EC50 [3]: 2.25 µM
EC50 [4]: 15 µM
Activity (ScN2a [5]): 35%
EC50 ([6]; read-out: EC50): 20 µM
Activity (ScN2a [7]): 21%

CCCCNC(=O)c1cc(NC(=O)CN2CCCC2)ccc1OC12CC3CC(CC(C3)C1)C2
Activity (SMB [1]): 77%
Activity (SMB [2]): 42%
EC50 [3]: 2 µM
EC50 [4]: 12.4 µM
Activity (ScN2a [5]): 34%
EC50 ([6]; read-out: EC50): 80 µM
Activity (ScN2a [7]): 16%

C#CCOc1ccc(NC(=O)CN2CCCC2)cc1C(=O)NCCCC
Activity (SMB [1]): 74%
Activity (SMB [2]): 65%
EC50 [3]: 3.52 µM
EC50 [4]: 99.2 µM
Activity (ScN2a [5]): 43%
EC50 [6]: Not Active
Activity (ScN2a [7]): 32%

CCCCNC(=O)c1cc(NC(=O)CN2CCCC2)ccc1Oc1ccccc1
Activity (SMB [1]): 92%
Activity (SMB [2]): 82%
EC50 [3]: 5.52 µM
EC50 [4]: > 1000 µM
Activity (ScN2a [5]): 48%
EC50 ([6]; read-out: EC50): 200 µM
Activity (ScN2a [7]): 41%

CCCCNC(=O)c1cc(NC(=O)CN2CCCC2)ccc1OC(C)C
Activity (SMB [1]): 59%
Activity (SMB [2]): 48%
EC50 [3]: 2.76 µM
EC50 [4]: 10.8 µM
Activity (ScN2a [5]): 42%
EC50 [6]: Not Active
Activity (ScN2a [7]): 24%

CCCCNC(=O)c1cc(NC(=O)CN2CCCCC2)ccc1Oc1ccc(C)cc1
Activity (SMB [1]): 86%
Activity (SMB [2]): 86%
EC50 [3]: 2.57 µM
EC50 [4]: > 1000 µM
Activity (ScN2a [5]): 36%
EC50 ([6]; read-out: EC50): 40 µM
Activity (ScN2a [7]): 26%

CCCCNC(=O)c1cc(NC(=O)CN2CCCCC2)ccc1Oc1ccc(OCCCC)cc1
Activity (SMB [1]): 76%
Activity (SMB [2]): 52%
EC50 [3]: 3.73 µM
EC50 [4]: 24.3 µM
Activity (ScN2a [5]): 61%
EC50 ([6]; read-out: EC50): 50 µM
Activity (ScN2a [7]): 21%

CCCCNC(=O)c1cc(NC(=O)CN2CCCCC2)ccc1Oc1ccc(OC)cc1
Activity (SMB [1]): 83%
Activity (SMB [2]): 82%
EC50 [3]: 3.56 µM
EC50 [4]: > 1000 µM
Activity (ScN2a [5]): 49%
EC50 ([6]; read-out: EC50): 150 µM
Activity (ScN2a [7]): 28%

CCCCNC(=O)c1cc(NC(=O)CN2CCCC2)ccc1Oc1ccc(C(F)(F)F)cc1
Activity (SMB [1]): 50%
Activity (SMB [2]): 41%
EC50 [3]: 1.61 µM
EC50 [4]: 5.81 µM
Activity (ScN2a [5]): 26%
EC50 ([6]; read-out: EC50): 40 µM
Activity (ScN2a [7]): 12%

CCCCNC(=O)c1cc(NC(=O)CN2CCCC2)ccc1Oc1ccccc1C(F)(F)F
Activity (SMB [1]): 61%
Activity (SMB [2]): 54%
EC50 [3]: 1.42 µM
EC50 [4]: 16.5 µM
Activity (ScN2a [5]): 16%
EC50 ([6]; read-out: EC50): 25 µM
Activity (ScN2a [7]): 15%

CCCCNC(=O)c1cc(NC(=O)CN2CCCCC2)ccc1Oc1ccc(F)cc1
Activity (SMB [1]): 61%
Activity (SMB [2]): 81%
EC50 [3]: 2.93 µM
EC50 [4]: > 1000 µM
Activity (ScN2a [5]): 35%
EC50 ([6]; read-out: EC50): 70 µM
Activity (ScN2a [7]): 32%

CCCCNC(=O)c1cc(NC(=O)CN2CCCCC2)ccc1Oc1ccccc1
Activity (SMB [1]): 65%
Activity (SMB [2]): 75%
EC50 [3]: 3.86 µM
EC50 [4]: 501 µM
Activity (ScN2a [5]): 50%
EC50 ([6]; read-out: EC50): 200 µM
Activity (ScN2a [7]): 30%

CCCCNC(=O)c1cc(NC(=O)CN2CCCC2)ccc1Oc1ccc(C)cc1
Activity (SMB [1]): 61%
Activity (SMB [2]): 55%
EC50 [3]: 1.83 µM
EC50 [4]: 18.9 µM
Activity (ScN2a [5]): 32%
EC50 ([6]; read-out: EC50): 70 µM
Activity (ScN2a [7]): 13%

CCCCNC(=O)c1cc(NC(=O)CN2CCCCC2)ccc1Oc1ccccc1C(F)(F)F
Activity (SMB [1]): 75%
Activity (SMB [2]): 55%
EC50 [3]: 2.04 µM
EC50 [4]: 30.6 µM
Activity (ScN2a [5]): 39%
EC50 ([6]; read-out: EC50): 70 µM
Activity (ScN2a [7]): 12%

CCCCCCCC/C=C\CCCCCCCOCC(C[N+](C)(C)CCNC(=O)C(CCCNCCCN)NCCCN)OCCCCCCC/C=C\CCCCCCCC (stereo not drawn)
inhibition (ScN2a [8]): Active

CCCCNC(=O)c1cc(NC(=O)CN2CCCC2)ccc1Oc1ccc(C(C)C)cc1
Activity (SMB [1]): 73%
Activity (SMB [2]): 48%
EC50 [3]: 2.08 µM
EC50 [4]: 16.3 µM
Activity (ScN2a [5]): 32%
EC50 ([6]; read-out: EC50): 18 µM
Activity (ScN2a [7]): 20%

CCCCNC(=O)c1cc(NC(=O)CN2CCCC2)ccc1Oc1ccc(OC)cc1
Activity (SMB [1]): 74%
Activity (SMB [2]): 75%
EC50 [3]: 2.92 µM
EC50 [4]: 866 µM
Activity (ScN2a [5]): 36%
EC50 ([6]; read-out: EC50): 198 µM
Activity (ScN2a [7]): 31%

CCCCNC(=O)c1cc(NC(=O)CN2CCCCC2)ccc1Oc1ccc(C(F)(F)F)cc1
Activity (SMB [1]): 80%
Activity (SMB [2]): 53%
EC50 [3]: 2.08 µM
EC50 [4]: 30 µM
Activity (ScN2a [5]): 35%
EC50 ([6]; read-out: EC50): 70 µM
Activity (ScN2a [7]): 17%

C#CCOc1ccc(NC(=O)CN2CCCCC2)cc1C(=O)NCCCC
Activity (SMB [1]): 70%
Activity (SMB [2]): 66%
EC50 [3]: 9.28 µM
EC50 [4]: 97.2 µM
Activity (ScN2a [5]): 76%
EC50 [6]: Not Active
Activity (ScN2a [7]): 37%

CCCCNC(=O)c1cc(NC(=O)CN2CCCCC2)ccc1Oc1ccc(C(C)C)cc1
Activity (SMB [1]): 72%
Activity (SMB [2]): 46%
EC50 [3]: 2.22 µM
EC50 [4]: 13.8 µM
Activity (ScN2a [5]): 43%
EC50 ([6]; read-out: EC50): 15 µM
Activity (ScN2a [7]): 13%

CCCCNC(=O)c1cc(NC(=O)CN2CCCC2)ccc1Oc1ccc(OCCCC)cc1
Activity (SMB [1]): 82%
Activity (SMB [2]): 58%
EC50 [3]: 2.98 µM
EC50 [4]: 53.6 µM
Activity (ScN2a [5]): 52%
EC50 ([6]; read-out: EC50): 30 µM
Activity (ScN2a [7]): 19%

CCCCNC(=O)c1cc(NC(=O)CN2CCCC2)ccc1Oc1ccc(F)cc1
Activity (SMB [1]): 57%
Activity (SMB [2]): 92%
EC50 [3]: 4.7 µM
EC50 [4]: > 1000 µM
Activity (ScN2a [5]): 45%
EC50 ([6]; read-out: EC50): 200 µM
Activity (ScN2a [7]): 39%

CCCCNC(=O)c1cc(NC(=O)CN2CCCC2)ccc1Oc1ccc(Cl)cc1
Activity (SMB [1]): 68%
Activity (SMB [2]): 46%
EC50 [3]: 1.7 µM
EC50 [4]: 12.3 µM
Activity (ScN2a [5]): 25%
EC50 ([6]; read-out: EC50): 55 µM
Activity (ScN2a [7]): 16%

CCCCNC(=O)c1cc(NC(=O)CN2CCCC2)ccc1OC1CCCCC1
Activity (SMB [1]): 67%
Activity (SMB [2]): 38%
EC50 [3]: 3.14 µM
EC50 [4]: 7.81 µM
Activity (ScN2a [5]): 38%
EC50 ([6]; read-out: EC50): 200 µM
Activity (ScN2a [7]): 32%

CCCCNC(=O)c1cc(NC(=O)CN2CCCCC2)ccc1OC12CC3CC(CC(C3)C1)C2
Activity (SMB [1]): 54%
Activity (SMB [2]): 36%
EC50 [3]: 1.65 µM
EC50 [4]: 5.22 µM
Activity (ScN2a [5]): 27%
EC50 ([6]; read-out: EC50): 50 µM
Activity (ScN2a [7]): 12%

CCCCNC(=O)c1cc(NC(=O)CN2CCCCC2)ccc1OC(C)C
Activity (SMB [1]): 58%
Activity (SMB [2]): 72%
EC50 [3]: 6.86 µM
EC50 [4]: 161 µM
Activity (ScN2a [5]): 78%
EC50 [6]: Not Active
Activity (ScN2a [7]): 29%

CCCCNC(=O)c1cc(NC(=O)CN2CCCCC2)ccc1OC1CCCCC1
Activity (SMB [1]): 76%
Activity (SMB [2]): 65%
EC50 [3]: 2.39 µM
EC50 [4]: 108 µM
Activity (ScN2a [5]): 37%
EC50 ([6]; read-out: EC50): 80 µM
Activity (ScN2a [7]): 22%
